# CHOP inh – inhibitors of CHOP induction in ER stress response. inhibition, % at 10 µM. CHO-K1 CHOP-promoter luciferase, tunicamycin-induced, 15-18 h. 220,000 compounds, 3.8% hits;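 active = compounds that reduced the stress-induced luciferase reporter signal by more than about 70% of percent inhibition, limit read from the data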;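 note: 0% = tunicamycin plus vehicle and 100% = wells without tunicamycin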
# Dynein cargo inh – dynein cargo transport inhibition. 3617.4 mouse cells, GR-EGFP nuclear translocation imaging; test concentration mostly 20 µM; stimulated with dexamethasone, 1 µM; hits give low values. z-score, hits read low. 220,000 compounds, 0.47% hits;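 active = plate z-score of nuclear minus cytoplasmic receptor signal below a set negative limit, without overly bright fluorescence or cell loss, cut at about -3.5 in these data, passing the limit was not always enough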;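 note: z-score of nuclear minus cytoplasmic ring GR-EGFP intensity difference per well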
#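 medium = tetracycline-free induction medium containing charcoal-stripped FBS | probe or stimulus = dexamethasone, 1.0 µM final | timing = 48 h induction, then 1 h compound, then 30 min agonist, 37 °C | detection = automated 10x imaging of fixed Hoechst-stained cells | read-out basis = nuclear versus cytoplasmic GR-EGFP signal, averaged per well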
# L major viab – inhibitors of Leishmania major promastigote growth. inhibition, % at 10 µM. 200,000 compounds, 9% hits. Leishmania major promastigotes, resazurin fluorescence viability. AID 1063; in the data active = inhibition above about 50%;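 note: promastigotes grown with compound for 44 hours at 28 °C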
# T cruzi repl – blocks replication of Trypanosoma cruzi. T. cruzi beta-gal in NIH3T3, luminescence, 90 h. inhibition, % (no concentration beside the values). 300,000 compounds, 1.4% hits. AID 1885;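 active = mean inhibition across valid replicates above about 55%, limit read from the data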;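 note: signal also drops with host cell toxicity which is not excluded here; 0% = plate median of DMSO wells and 100% = zero luminescence signal; higher percent means less beta-gal luminescence so fewer parasites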
#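 Test system: β-gal T. cruzi (Tulahuen C4) inside NIH/3T3 cells / Quantity: 5,000 cells/well / Measured by: luminescence from GalScreen with 0.05% NP40, read after 60 min / Medium: DMEM plus 2% FBS / Measure: parasite load inhibition, % / Reagent: Tulahuen C4 trypomastigotes, 5000/well / Schedule: co-culture of at least 90 h after 3 h attachment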
# XBP1 UPR activ – activators of adaptive arm of unfolded protein response (XBP1) | 330,000 compounds, 0.33% hits | AID 463104 | CHO-XBP1 luciferase reporter, IRE1-XBP1 UPR activation, luminescence; percent of tunicamycin response, DMSO as zero | activation, % at 20 µM;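 active = versus positive control, 20 µM dose yields 30% or more activation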;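 note: 100% = tunicamycin at 10 µg/mL and 0% = DMSO only wells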
#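 Material: CHO cell line with stable XBP1 luciferase reporter; buffer or medium: F12 medium containing 10% fetal bovine serum; compound: single point, 20 µM final compound, 1% DMSO; incubation: 6 h treatment, 37 °C; measured by: glow luminescence from Steady-Glo reagent; evaluation: activation, % of tunicamycin; control set: tunicamycin high, DMSO low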
# UPR CHOP act – activators of apoptotic arm of unfolded protein response (CHOP); AID 449763; CHO-CHOP luciferase reporter, UPR activation, luminescence; percent of tunicamycin response over DMSO baseline; activation, % at 10 µM; 330,000 compounds, 0.34% hits;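 active = at 10 µM dose, activation of 40% or more, normalized to positive control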;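 note: 100% = tunicamycin at 10 µg/mL and 0% = DMSO alone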
#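 Dosing – one dose, 10 µM in 0.5% DMSO · System – CHO-CHOP cells, stable luciferase reporter of PERK-eIF2a-CHOP signalling · Input – 500 cells/well · Control set – tunicamycin 10 µg/mL final as positive, DMSO-only wells as negative · Timing – 6 h compound treatment, 37 °C · Measure – % activation vs tunicamycin · Technique – luminescence read with Steady-Glo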
# Starred values were filed as active, the others as inactive; · = no result given. The sample as a whole holds a higher share of hits than the screen did.
SMILES,CHOP inh,Dynein cargo inh,L major viab,T cruzi repl,XBP1 UPR activ,UPR CHOP act
CN(Cc1ccc(C(C)(C)C)cc1)C(=O)C1CCN(C(=O)Nc2ccccc2)CC1,·,·,·,2.4,0.0,-1.0
O=c1[nH]c(CSc2nc3ccccc3o2)nc2c1cnn2-c1ccccc1,73.8*,1.35,-0.4,-4.8,2.2,-1.5
CCN=C1SC(C(=O)Nc2cc(Cl)cc(Cl)c2)CC(=O)N1CC (configuration not stated),74.6*,2.12,-5.7,-3.9,1.1,-0.1
CCN(CC)c1ccc(/C=C(/C#N)c2nc3ccccc3[nH]2)c(OC(C)C)c1,-3.3,2.21,98.1*,39.0,5.9,3.2
Cc1ccc(CNC(=O)C2(NC(=O)Nc3ccc(C)cc3)CCCCC2)cc1,79.5*,-0.433,18.4,-5.8,-0.8,0.8
CN(c1cccc(NC(=O)c2ccc(N(C)S(=O)(=O)c3ccccc3)cc2)c1)S(C)(=O)=O,43.0,-1.34,61.7*,14.3,0.3,0.6
CCOCCCNC(=O)C1CCN(Cc2cccc(OCc3ccccc3)c2)CC1,·,·,·,12.5,-5.3,0.7
CCC1CCCCN1C(=O)c1ccc(OC2CCN(C(=O)CCOC)CC2)cc1 (configuration not stated),·,·,·,21.5,-2.5,6.4
Cn1cc(CN2CCCC(CO)(Cc3ccccc3)C2)c2ccccc21 (configuration not stated),13.8,-0.692,43.1,66.7*,-2.7,1.0
CCCCN(C(=O)C(C)Oc1ccc(Br)cc1)c1c(N)n(Cc2ccccc2)c(=O)[nH]c1=O (configuration not stated),·,·,·,3.8,-3.9,1.5
O=C(COC(=O)c1ccccc1Nc1ccc(SC(F)F)cc1)NC1CC1,56.0,-0.218,61.0*,9.0,7.9,4.1
COc1ccc(CN(C)CC(=O)c2c(N)n(Cc3ccccc3)c(=O)n(C)c2=O)c(OC)c1,33.2,0.253,12.5,58.8*,-0.3,2.4
Cn1nc(-c2ccc(Cl)cc2)cc1NC(=O)Nc1ccccc1,-0.8,-0.312,·,2.6,1.4,4.2
O=C(COC(=O)c1cncc(Br)c1)NC1CCCCCC1,9.2,0.347,-8.0,4.4,-3.4,-1.3
S=c1[nH]nc(-c2cc(-c3ccco3)[nH]n2)n1-c1ccccc1,16.2,3.17,2.5,-3.0,1.2,-0.6
Cc1ccc(C(=O)NCCCN2CCOCC2)cc1,·,0.211,8.5,-0.6,-2.2,1.9
CC(Sc1ncnc2ccccc12)C(=O)Nc1ccc2c(c1)OCO2 (configuration not stated),15.8,-0.143,80.4*,1.5,-0.8,1.4
FC(F)(F)c1cc(-c2ccccc2)nc(NCc2cccs2)n1,75.2*,-0.118,-6.1,22.6,-1.5,1.3
COc1ccccc1N1CCN(S(=O)(=O)CCNC(=O)CC2CCCCC2)CC1,·,·,·,9.1,-3.0,-0.9
CC(=O)C1=C(C)NC(SCC(=O)Nc2nccs2)=C(C#N)C1c1ccccc1Cl (configuration not stated),25.7,0.3,12.2,49.2,-1.1,-0.1
Cc1cc(C)n(-c2nc(SCCN(C)C)c3c4c(sc3n2)CCCC4)n1,44.0,-1.5,100.5*,41.0,10.0,2.9
CCN(CC)CCC(=O)c1ccc(F)cc1,40.1,0.535,80.0*,-28.4,0.6,2.8
O=C(Nc1cccc(S(=O)(=O)c2cccc(NC(=O)C3CC3)c2)c1)C1CC1,-1.8,0.352,99.3*,-4.2,-1.8,-2.9
COc1ccc2c(c1)CCc1c(C(=O)NCCCn3ccnc3)noc1-2,-3.2,-0.768,100.0*,5.4,1.2,0.1
CC(C)COc1ccc(-c2nn(-c3ccccc3)cc2C(=O)Nc2nccs2)cc1,11.4,0.523,29.0,63.8*,-1.1,0.8
Cc1csc(SCC(=O)NC(C)C2CC3CCC2C3)n1 (configuration not stated),·,·,·,-4.7,0.4,-0.8
O=C(CC(=O)c1cc(Cl)ccc1O)c1ccccc1,110.3*,0.148,99.5*,3.8,3.2,19.3
CCOc1ccc(C(Nc2cccnc2)c2cc(Cl)c3cccnc3c2O)cc1 (configuration not stated),53.9,-0.898,89.5*,-1.0,5.6,1.6
Cc1ccccc1N1CCN(C2CCCN(C(=O)c3cn4cccc(C)c4n3)C2)CC1 (configuration not stated),·,·,·,11.3,-2.6,1.4
COc1ccc(-c2n[nH]c(C)c2-c2ccc(Cl)cc2)c(O)c1OC,89.7*,-0.509,17.7,-5.9,0.3,0.9
